Laboratory results reported in the RNAGym collection of RNA variant scans (doi:10.1126/science.aae0568).
Variants at the floor of the assay were thinned out.

B1: tRNA (parent)
chain: GUUCCGUUGGCGUAAUGGUAACGCGUCUCCCUCCUAAGGAGAAGACUGCGGGUUCGAGUCCCGUACGGAACG

Variants of: B1
Experiment: yeast fitness relative to wild type (ratio to wild type); higher = fitter; tRNA-Arg(CCU), competitive growth, 37 C, YPD
Procedure, shortened: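 For this measurement, the tRNA-Arg(CCU) gene was varied by chemical synthesis at a 3% per-site mutation rate across 69 sites, and each variant was placed at the native genomic locus in Saccharomyces cerevisiae. The pooled strains went through a 24-hour competition in YPD at 37°C in six parallel replicates, with amplicons from start and end populations read by 100-nucleotide paired-end sequencing. Darwinian fitness relative to wild type followed from the change in each genotype's frequency. Genotypes needed ≥ 100 starting reads, and estimates < 0.5 were set to 0.5.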

For C11G A45G C49U C55A, which yeast fitness is on record?
Its yeast fitness is no more than 0.5.

With C11G A15G as the variant, how does the yeast fitness read?
The yeast fitness was 0.596.

For C11G A20C C24G G63A C66U, which yeast fitness is on record?
The yeast fitness was no more than 0.5.

For C11G A15C G41A C49G, which yeast fitness is on record?
The yeast fitness was no more than 0.5.

With C11G A21U C24G G51A as the variant, how does the yeast fitness read?
The yeast fitness was no more than 0.5.

With C11G A15U C34A A42C as the variant, how does the yeast fitness read?
The yeast fitness was no more than 0.5.

With C11G A15U C55U as the variant, how does the yeast fitness read?
The yeast fitness was no more than 0.5.

With C11G A20U C27G C29U C62U as the variant, how does the yeast fitness read?
Its yeast fitness is no more than 0.5.

For C11G A21C U26A C34U, which yeast fitness is on record?
The yeast fitness was no more than 0.5.

With C11G A14C C30G A45G A57G as the variant, how does the yeast fitness read?
Its yeast fitness is no more than 0.5.

With C11G A20G U53C as the variant, how does the yeast fitness read?
Its yeast fitness is no more than 0.5.

Which yeast fitness does the source give for C11G A57C here?
The yeast fitness was 0.571.

For C11G A14C C30U G67U, which yeast fitness is on record?
The yeast fitness was no more than 0.5.

Which yeast fitness does the source give for C11G A15U C34A A42C G48A here?
Its yeast fitness is 0.619.

For C11G A14G C27A G38A A65C, which yeast fitness is on record?
Its yeast fitness is no more than 0.5.

With C11G A42U A43C C55A C66U as the variant, how does the yeast fitness read?
Its yeast fitness is no more than 0.5.

With C11G A14C A57C C61A A69C as the variant, how does the yeast fitness read?
Its yeast fitness is 0.581.

For C11G A43U U47A A65U G67C, which yeast fitness is on record?
Its yeast fitness is no more than 0.5.

With C11G A21U G51C as the variant, how does the yeast fitness read?
Its yeast fitness is no more than 0.5.

With C11G A21U C27A C61G as the variant, how does the yeast fitness read?
The yeast fitness was 0.531.

For C11G A20U C24A G25C A43U, which yeast fitness is on record?
The yeast fitness was no more than 0.5.

Which yeast fitness does the source give for C11G A20C C24U A36C U47A C66U here?
The yeast fitness was no more than 0.5.

For C11G A69C A70U, which yeast fitness is on record?
Its yeast fitness is 0.684.

With C11G A36U C66U as the variant, how does the yeast fitness read?
Its yeast fitness is no more than 0.5.

Which yeast fitness does the source give for C11G A43U here?
The yeast fitness was 0.726.

With C11G A43G as the variant, how does the yeast fitness read?
Its yeast fitness is 0.641.

Which yeast fitness does the source give for C11G A36C G68A here?
Its yeast fitness is 0.506.

For C11G A14G A37G G44A C60A C62U U64C G68A A69C, which yeast fitness is on record?
Its yeast fitness is no more than 0.5.

Which yeast fitness does the source give for C11G A15G U28G C29U C33G C46G A57C here?
The yeast fitness was no more than 0.5.

With C11G A57G C61U as the variant, how does the yeast fitness read?
The yeast fitness was 0.588.

For C11G A15C C24U A43U G68A, which yeast fitness is on record?
The yeast fitness was no more than 0.5.

With C11G A20U as the variant, how does the yeast fitness read?
The yeast fitness was 0.692.

Which yeast fitness does the source give for C11G A20C here?
Its yeast fitness is 0.615.

For C11A U47C G52C, which yeast fitness is on record?
The yeast fitness was no more than 0.5.

With C11G A14G G48A C55U A65C as the variant, how does the yeast fitness read?
Its yeast fitness is 0.759.

For C11G A15C C34U U47C G48A C55U, which yeast fitness is on record?
The yeast fitness was no more than 0.5.

For C11A U59C C60A U64A, which yeast fitness is on record?
The yeast fitness was no more than 0.5.

Which yeast fitness does the source give for C11G A14C C33G A45U C62G A65G here?
The yeast fitness was no more than 0.5.

Which yeast fitness does the source give for C11G A69C here?
The yeast fitness was 0.683.

Which yeast fitness does the source give for C11G A69U here?
Its yeast fitness is 0.608.

With C11G A69G as the variant, how does the yeast fitness read?
Its yeast fitness is 0.652.

For C11G A36U A37U C55U, which yeast fitness is on record?
Its yeast fitness is no more than 0.5.

Which yeast fitness does the source give for C11G C22A here?
The yeast fitness was 0.608.

With C11G A20G U47G as the variant, how does the yeast fitness read?
The yeast fitness was no more than 0.5.

Which yeast fitness does the source give for C11G A14G A37G G44A G63A here?
Its yeast fitness is 0.55.

With C11G A15G A45C C46A A65C as the variant, how does the yeast fitness read?
The yeast fitness was no more than 0.5.

Which yeast fitness does the source give for C11G A14C A37C G44C here?
Its yeast fitness is no more than 0.5.

With C11G A21G G23C C30A as the variant, how does the yeast fitness read?
Its yeast fitness is 0.733.

For C11G A14U C24A A57C, which yeast fitness is on record?
Its yeast fitness is 0.572.

With C11G A15U C24G A40G A42U as the variant, how does the yeast fitness read?
Its yeast fitness is no more than 0.5.

For C11G A36C A43U, which yeast fitness is on record?
The yeast fitness was no more than 0.5.

Which yeast fitness does the source give for C11G A21C C22G C30G A45U here?
The yeast fitness was 0.558.

Which yeast fitness does the source give for C11G A37C here?
The yeast fitness was 0.606.

Which yeast fitness does the source give for C11G A14G G48A C55U C66U G68C A69U here?
Its yeast fitness is no more than 0.5.

For C11G A36U, which yeast fitness is on record?
Its yeast fitness is no more than 0.5.

For C11G A36G, which yeast fitness is on record?
Its yeast fitness is 0.692.

Which yeast fitness does the source give for C11A U64C here?
The yeast fitness was 0.638.

For C11G A36C G56A A65G, which yeast fitness is on record?
The yeast fitness was no more than 0.5.

Which yeast fitness does the source give for C11G A15G A21G A37G A57U C60U C62G here?
The yeast fitness was no more than 0.5.

Which yeast fitness does the source give for C11G A40G A45G G52A here?
The yeast fitness was 0.577.

With C11G A20G C24U C31G as the variant, how does the yeast fitness read?
The yeast fitness was no more than 0.5.

For C11G A37C C66G G68U, which yeast fitness is on record?
Its yeast fitness is no more than 0.5.

For C11G C22A C27G C31U U59A, which yeast fitness is on record?
Its yeast fitness is 0.569.

With C11G A21U A36U as the variant, how does the yeast fitness read?
The yeast fitness was no more than 0.5.

Which yeast fitness does the source give for C11G A21U U35A here?
Its yeast fitness is no more than 0.5.

With C11G A21G C29G A40C U54A as the variant, how does the yeast fitness read?
The yeast fitness was no more than 0.5.

For C11G A14G G18C A20U C33U C62U G63A, which yeast fitness is on record?
The yeast fitness was no more than 0.5.

For C11G A21G G44C C61A C62U C66U, which yeast fitness is on record?
The yeast fitness was no more than 0.5.

For C11G A37G G51C A57G C66U, which yeast fitness is on record?
The yeast fitness was no more than 0.5.

For C11G A20U C22G A43C, which yeast fitness is on record?
The yeast fitness was no more than 0.5.

Which yeast fitness does the source give for C11G A14U A43U G52A G68C A69G here?
The yeast fitness was 0.636.

For C11G A15C C24G C46A C66U, which yeast fitness is on record?
The yeast fitness was no more than 0.5.

With C11G A15C C29U G41C G52A as the variant, how does the yeast fitness read?
Its yeast fitness is no more than 0.5.

With C11G A21G G38C G41C C55A A65C as the variant, how does the yeast fitness read?
The yeast fitness was 0.525.

For C11G A36G G39A G56A, which yeast fitness is on record?
Its yeast fitness is no more than 0.5.

Which yeast fitness does the source give for C11G A43C C46G here?
Its yeast fitness is 0.514.

For C11G A20U G56A C60U, which yeast fitness is on record?
The yeast fitness was 0.678.

For C11G A20C C24U A36C C66U G67A, which yeast fitness is on record?
The yeast fitness was no more than 0.5.

With C11G A20C C24U A36C U47A G56C C60G as the variant, how does the yeast fitness read?
Its yeast fitness is no more than 0.5.

For C11G A20C C49G, which yeast fitness is on record?
The yeast fitness was no more than 0.5.

For C11A U59C, which yeast fitness is on record?
The yeast fitness was 0.527.

With C11G A15G C33G A37G C60A as the variant, how does the yeast fitness read?
The yeast fitness was 0.582.

For C11G A14U C24A C60A, which yeast fitness is on record?
Its yeast fitness is no more than 0.5.

With C11G A20C A45G A70U as the variant, how does the yeast fitness read?
Its yeast fitness is no more than 0.5.
